# Pf Dd2 inh – P. falciparum Dd2 growth inhibition. SYBR Green, 72 h; stronger effect = lower value. hit rate 2.3% among 94,000. activity change, % at 10 µM; in the data active means activity change below about -80%; inconclusive means no clear call, values can overlap the other calls
# T cruzi growth-1 – inhibitors of T. cruzi proliferation | T. cruzi beta-gal in NIH3T3, GalScreen luminescence, 90 h | inhibition, % at 8.34 µM | hit rate 5.9% among 77,000 | AID 624255;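 active means mean inhibition above about 93%, with at least 55% of replicates each passing it, limit read from the data, passing the limit was not always enough; inconclusive means only one of those two conditions holds; inactive means neither condition holds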
# KDM4C inh – KDM4C (human) demethylase inhibition. GST-KDM4C 2-372, H3K9me3 peptide, LANCE TR-FRET. inhibition, % at 12.5 µM. hit rate 0.15% among 96,000;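 active means mean replicate inhibition above about 25%, with at least 55% of replicates also reaching it, limit read from the data, passing the limit was not always enough; inconclusive means only one of those two conditions met; inactive means neither condition met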
#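 Compound: one test concentration per compound; Material: GST-GASC-1 enzyme fragment 2-372; Amount: GASC-1 enzyme at 10 nM final in reaction; Also added: H3K9me3 peptide substrate, Fe(II), 2-oxoglutarate; Technique: LANCE TR-FRET; Times: 30 min demethylation and 1 h detection at room temperature.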
# IDH1 mut inh – blocks human IDH1 R132H reductase activity; O75874; diaphorase/resazurin fluorescence, 60 min; inhibition, % at 10 µM; hit rate 0.18% among 70,000; in the data active means inhibition above about 34%; inconclusive means no clear call, values can overlap the other calls; inactive means below about 11%;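 further: 0% = DMSO and 100% = no enzyme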
# Target sequence (O75874 whole entry R132H): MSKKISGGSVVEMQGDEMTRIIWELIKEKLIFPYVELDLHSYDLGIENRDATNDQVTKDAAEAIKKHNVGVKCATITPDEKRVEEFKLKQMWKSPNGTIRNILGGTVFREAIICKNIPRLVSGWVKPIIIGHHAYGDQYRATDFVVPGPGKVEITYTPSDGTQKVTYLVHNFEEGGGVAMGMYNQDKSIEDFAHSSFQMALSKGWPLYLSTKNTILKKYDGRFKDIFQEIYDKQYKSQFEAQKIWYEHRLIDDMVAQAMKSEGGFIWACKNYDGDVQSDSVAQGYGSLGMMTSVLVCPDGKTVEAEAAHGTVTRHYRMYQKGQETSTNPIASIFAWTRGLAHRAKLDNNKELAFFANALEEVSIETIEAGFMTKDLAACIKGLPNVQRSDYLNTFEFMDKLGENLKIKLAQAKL
# T cruzi growth-2 – inhibitors of T. cruzi proliferation; shares compounds with T cruzi growth-1; T. cruzi beta-gal in NIH3T3, GalScreen luminescence, 90 h; inhibition, % at 8.35 µM; hit rate 72% among 5,600; AID 651739;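 active means mean replicate inhibition above about 95% and at least 55% of replicates individually reaching it, limit read from the data; inconclusive means only one of the two criteria is met; inactive means neither criterion is met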
# T cruzi growth-3 – Trypanosoma cruzi proliferation inhibition | hit rate 21% among 5,600 | T. cruzi beta-gal in NIH3T3, GalScreen luminescence, 90 h | AID 651740 | inhibition, % at 2.09 µM | shares compounds with T cruzi growth-1;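 active means mean inhibition above about 95%, with at least 55% of replicates also reaching it, limit read from the data; inconclusive means meets just one of the two conditions; inactive means meets neither condition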;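 further: plate controls were neutral control median for no effect and positive control median for full effect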
# NIH3T3 tox – cytotoxicity in mouse NIH/3T3 fibroblasts | hit rate 14% among 5,600 | shares compounds with T cruzi growth-1 | AID 651742 | NIH/3T3 viability, CellTiter-Glo ATP luminescence, 90 h | cytotoxicity (signal decrease), % at 8.35 µM;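 active means mean signal decrease across replicates above about 35% based on untreated-well scatter, with enough replicates individually passing, limit read from the data; inconclusive means no rule stated though some were filed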;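 further: 0% = median of neutral control wells and 100% = median of positive control wells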
# 3T3 cytotox 2 – NIH/3T3 (mouse) viability loss; shares compounds with T cruzi growth-1; NIH/3T3 viability, CellTiter-Glo ATP luminescence, 90 h; inhibition, % at 24.9 µM; hit rate 56% among 5,600; AID 651744;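 active means mean loss of cell viability signal at or above a set limit, and enough replicates individually reaching it; inconclusive means meets only the mean limit or only the replicate share; inactive means meets neither condition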;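 further: 0% = median of neutral control wells and 100% = median of positive control wells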
# Starred values were filed as active, the others as inactive; ? = inconclusive; . = not tested or not shown. This is a sample that favours compounds with a hit; in the whole collection about 5.8% have one here.
SMILES,Pf Dd2 inh,T cruzi growth-1,KDM4C inh,IDH1 mut inh,T cruzi growth-2,T cruzi growth-3,NIH3T3 tox,3T3 cytotox 2
C[C@H]1CN([C@@H](C)CO)S(=O)(=O)c2ccc(C#Cc3ccc(F)cc3)cc2O[C@@H]1CN(C)C(=O)NC1CCCCC1,-27,80,2,-2,.,.,.,.
C[C@H]1CCCCO[C@@H](CN(C)C(=O)Nc2ccccc2)[C@@H](C)CN([C@@H](C)CO)C(=O)c2cc(NC(=O)NC3CCCCC3)ccc2O1,-21,98*,0,.,?,14,-9,-14
CCCC#Cc1ccc([C@H]2[C@H]3CN(CC4CCOCC4)CCCCN3[C@H]2CO)cc1,-8,65,1,.,.,.,.,.
C[C@H]1CCCCO[C@@H](CN(C)Cc2ccc(C(=O)O)cc2)[C@@H](C)CN([C@@H](C)CO)C(=O)c2cc(NC(=O)Nc3cccc4ccccc34)ccc2O1,-35,15,8,-20,.,.,.,.
C[C@@H]1CN([C@@H](C)CO)C(=O)c2cc(NS(=O)(=O)c3ccccc3)ccc2O[C@@H]1CN(C)Cc1ccc(C(F)(F)F)cc1,19,73,-2,0,.,.,.,.
COCC#Cc1ccc([C@@H]2[C@H](CO)N3CCCCN(S(=O)(=O)c4ccccc4C)C[C@@H]23)cc1,-62,27,-1,.,.,.,.,.
CNC[C@@H]1Oc2cc(C#CCC3CCCC3)ccc2S(=O)(=O)N([C@@H](C)CO)C[C@@H]1C,-66,?,-2,0,87,71,51*,106*
Cc1ccc(S(=O)(=O)Nc2ccc3c(c2)C(=O)N([C@H](C)CO)C[C@H](C)[C@@H](CN(C)S(=O)(=O)c2ccc(F)cc2)OCCCC[C@H](C)O3)cc1,-73,.,4,.,.,.,.,.
C[C@@H]1CN([C@H](C)CO)S(=O)(=O)c2ccc(C3=CCCC3)cc2O[C@@H]1CN(C)C(=O)C1CCCCC1,-51,115*,0,.,102*,80,?,25
N#Cc1cccc(-c2ccc([C@H]3[C@@H](CO)N4CCCCN(Cc5ccccc5F)C[C@@H]34)cc2)c1,22,99*,-2,.,104*,77,14,97*
O=C(c1ccccn1)N1CC[C@@H]2[C@@H](CO)Nc3ccc(-c4ccccc4)cc3[C@@H]21,-32,105*,0,.,101*,86,-18,-14
COc1cc([N+](=O)[O-])ccc1NC(=O)Nc1nn(Cc2ccc(Cl)c(Cl)c2)cc1Cl,.,.,.,0,.,.,.,.
CC(C)(C)C(=O)CSc1nnc(-c2ccco2)o1,.,.,.,1,.,.,.,.
COc1cccc(C#Cc2cnc3c(c2)C(=O)N([C@H](C)CO)C[C@@H](C)[C@H](CN(C)C)O3)c1,-50,102*,-1,4,102*,44,29,105*
OCC1(CO)COC(COc2ccccc2)=N1,.,.,.,0,.,.,.,.
C[C@@H]1CCCCO[C@@H](CN(C)CC2CCCCC2)[C@@H](C)CN([C@H](C)CO)C(=O)c2cc(NC(=O)Nc3ccccc3)ccc2O1,-65,103*,-2,1,105*,97*,13,57*
COc1ccccc1-c1ccc2c(c1)O[C@@H](CN(C)S(=O)(=O)c1ccc(C)cc1)[C@@H](C)CN([C@@H](C)CO)S2(=O)=O,-54,127*,0,0,105*,105*,53*,44*
COc1ccc(-n2c(SCc3nc4ccccc4s3)nnc2-c2cccnc2)cc1,.,.,.,1,.,.,.,.
C[C@@H]1CN([C@H](C)CO)S(=O)(=O)c2ccc(C#CCC3CCCC3)cc2O[C@@H]1CN(C)C(=O)c1ccccn1,-59,110*,0,-1,100*,29,51*,104*
CC(C)CC#Cc1ccc2c(c1)O[C@@H](CN(C)C(=O)Cc1cccnc1)[C@@H](C)CN([C@@H](C)CO)S2(=O)=O,-32,.,0,13,.,.,.,.

# Screening data from PubChem BioAssay.
